Results as given in ChEMBL document CHEMBL4270668, “Design, Synthesis, Molecular Dynamics Simulation, and Functional Evaluation of a Novel Series of 26RFa Peptide Analogues Containing a Mono- or Polyalkyl Guanidino Arginine Derivative” (J Med Chem, 2018).
Starred links: 1 amine or outer side, 2 acyl side, 3 side chain; linkers in the order of their positions; H or OH if unused. Non-standard residues stand in square brackets, D forms with d. Residues, ends and D or L forms follow the SMILES beside them. X11 = CC(C)CNC(=N)NCCCC[C@H](N[*:1])C(=O)[*:2]; X2 = CCN(C)C(=N)NCCCC[C@H](N[*:1])C(=O)[*:2]; X8 = CCN(CC)C(=N)NCCC[C@H](N[*:1])C(=O)[*:2]; X12 = CCCNC(=N)NCCCC[C@H](N[*:1])C(=O)[*:2]; X3 = CN(C)C(=N)NCCCC[C@H](N[*:1])C(=O)[*:2]; X5 = CCN(CC)C(=N)NCC[C@H](N[*:1])C(=O)[*:2]; X6 = N=C(NCCC[C@H](N[*:1])C(=O)[*:2])N1CCC1; X7 = CCN(C)C(=N)NCC[C@H](N[*:1])C(=O)[*:2]; X9 = N=C(NCC[C@H](N[*:1])C(=O)[*:2])N1CCC1; X10 = CNC(=N)NCCCC[C@H](N[*:1])C(=O)[*:2]; Arg(ω-nPr) = CCCNC(=N)NCCC[C@H](N)C(=O)O; Arg(Me2s) = CN=C(NC)NCCC[C@H](N)C(=O)O; X4 = CNC(=N)NCC[C@H](N[*:1])C(=O)[*:2]; Arg(Et) = CCNC(=N)NCCC[C@H](N)C(=O)O; Agb = N=C(N)NCC[C@H](N)C(=O)O

How the values were obtained:
[1] = molecular target: T1, Pyroglutamylated RF-amide peptide receptor (Homo sapiens, UniProt Q96P65); test: Antagonist activity at human QRFPR expressed in CHO cells co-expressing Galpha16 assessed as inhibition of 26RFa-induced Ca2+ mobilization preincubated for 15 mins followed by agonist addition measured after 3 mins by Fluo-4 AM-based scanning fluorometery; assay type: functional, cell-based
T1 sequence (Q96P65 whole entry): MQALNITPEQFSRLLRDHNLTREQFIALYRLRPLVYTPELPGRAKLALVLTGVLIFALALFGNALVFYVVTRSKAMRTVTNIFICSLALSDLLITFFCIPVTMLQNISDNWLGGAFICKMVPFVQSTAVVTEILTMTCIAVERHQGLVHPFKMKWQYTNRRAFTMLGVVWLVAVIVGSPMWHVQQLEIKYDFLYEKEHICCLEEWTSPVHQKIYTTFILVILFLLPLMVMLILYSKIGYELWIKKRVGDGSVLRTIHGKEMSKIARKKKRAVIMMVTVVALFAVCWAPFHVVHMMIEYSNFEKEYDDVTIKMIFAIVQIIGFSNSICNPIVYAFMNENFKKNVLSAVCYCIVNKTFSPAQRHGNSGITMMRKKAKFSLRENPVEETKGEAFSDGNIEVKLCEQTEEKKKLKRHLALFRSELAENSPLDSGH
Summary of the method: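 CHO-Gα16-hQRFPR cells loaded 1 h with 2 µM Fluo-4 AM, then incubated 15 min with graded compound. A 10^-7 M final 26RFa pulse was given during recording. Background subtracted, baseline normalized to 100%, peak fluorescence taken per concentration. IC50 from sigmoidal variable-slope fits, ≥3 experiments in triplicate. Maximal effect at 10^-4 M expressed as % inhibition of the 26RFa (10^-7 M) response.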

[2] = molecular target: T1, Pyroglutamylated RF-amide peptide receptor; test: Agonist activity at human QRFPR expressed in CHO cells co-expressing Galpha16 assessed as increase Ca2+ mobilization after 3 mins by Fluo-4 AM-based scanning fluorometery; assay type: functional, cell-based
Summary of the method: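 CHO-Gα16 cells stably expressing human QRFPR, seeded at 40,000 cells/well 24 h ahead. Loaded 1 h with 2 µM Fluo-4 AM plus 0.01% pluronic acid, washed, then 30 min in HBSS with 2.5 mM probenecid and 5 mM HEPES. Compounds added at final 10^-11 to 10^-5 M; fluorescence recorded 3 min on a scanning fluorometer. EC50 from sigmoidal variable-slope fits, ≥3 experiments in triplicate.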

Compound	IC50 [1] [µM]	EC50 [2] [µM]
CCN(CC)C(=N)NCC[C@H](NC(=O)[C@H](Cc1ccccc1)NC(=O)[C@H](CO)NC(=O)[C@H](Cc1ccccc1)NC(=O)CNC(=O)CN)C(=O)N[C@@H](Cc1ccccc1)C(N)=O (H-GGFSF[X5]F-NH2)	> 100	> 100
N=C(NCCC[C@H](NC(=O)[C@H](Cc1ccccc1)NC(=O)[C@H](CO)NC(=O)[C@H](Cc1ccccc1)NC(=O)CNC(=O)CN)C(=O)N[C@@H](Cc1ccccc1)C(N)=O)N1CCC1 (H-GGFSF[X6]F-NH2)	> 100	> 100
CCN(C)C(=N)NCC[C@H](NC(=O)[C@H](Cc1ccccc1)NC(=O)[C@H](CO)NC(=O)[C@H](Cc1ccccc1)NC(=O)CNC(=O)CN)C(=O)N[C@@H](Cc1ccccc1)C(N)=O (H-GGFSF[X7]F-NH2)	> 100	> 100
CCN(CC)C(=N)NCCC[C@H](NC(=O)[C@H](Cc1ccccc1)NC(=O)[C@H](CO)NC(=O)[C@H](Cc1ccccc1)NC(=O)CNC(=O)CN)C(=O)N[C@@H](Cc1ccccc1)C(N)=O (H-GGFSF[X8]F-NH2)	> 100	> 100
N=C(NCC[C@H](NC(=O)[C@H](Cc1ccccc1)NC(=O)[C@H](CO)NC(=O)[C@H](Cc1ccccc1)NC(=O)CNC(=O)CN)C(=O)N[C@@H](Cc1ccccc1)C(N)=O)N1CCC1 (H-GGFSF[X9]F-NH2)	> 100	> 100
CNC(=N)NCCCC[C@H](NC(=O)[C@H](Cc1ccccc1)NC(=O)[C@H](CO)NC(=O)[C@H](Cc1ccccc1)NC(=O)CNC(=O)CN)C(=O)N[C@@H](Cc1ccccc1)C(N)=O (H-GGFSF[X10]F-NH2)	> 100	> 100
CCCNC(=N)NCCCC[C@H](NC(=O)[C@H](Cc1ccccc1)NC(=O)[C@H](CO)NC(=O)[C@H](Cc1ccccc1)NC(=O)CNC(=O)CN)C(=O)N[C@@H](Cc1ccccc1)C(N)=O (H-GGFSF[X12]F-NH2)	> 100	> 100

The remaining lines, values ahead:

IC50 [1] [µM]	EC50 [2] [µM]	Compound
> 100	> 100	N=C(N)NCC[C@H](NC(=O)[C@H](Cc1ccccc1)NC(=O)[C@H](CO)NC(=O)[C@H](Cc1ccccc1)NC(=O)CNC(=O)CN)C(=O)N[C@@H](Cc1ccccc1)C(N)=O (H-GGFSF[Agb]F-NH2)
–	1.37	CCNC(=N)NCCC[C@H](NC(=O)[C@H](Cc1ccccc1)NC(=O)[C@H](CO)NC(=O)[C@H](Cc1ccccc1)NC(=O)CNC(=O)CN)C(=O)N[C@@H](Cc1ccccc1)C(N)=O (H-GGFSF[Arg(Et)]F-NH2)
> 100	> 100	C/N=C(/NC)NCCC[C@H](NC(=O)[C@H](Cc1ccccc1)NC(=O)[C@H](CO)NC(=O)[C@H](Cc1ccccc1)NC(=O)CNC(=O)CN)C(=O)N[C@@H](Cc1ccccc1)C(N)=O (H-GGFSF[Arg(Me2s)]F-NH2)
–	1.4	CCCNC(=N)NCCC[C@H](NC(=O)[C@H](Cc1ccccc1)NC(=O)[C@H](CO)NC(=O)[C@H](Cc1ccccc1)NC(=O)CNC(=O)CN)C(=O)N[C@@H](Cc1ccccc1)C(N)=O (H-GGFSF[Arg(ω-nPr)]F-NH2)
> 100	> 100	CCN(C)C(=N)NCCCC[C@H](NC(=O)[C@H](Cc1ccccc1)NC(=O)[C@H](CO)NC(=O)[C@H](Cc1ccccc1)NC(=O)CNC(=O)CN)C(=O)N[C@@H](Cc1ccccc1)C(N)=O (H-GGFSF[X2]F-NH2)
> 100	> 100	CN(C)C(=N)NCCCC[C@H](NC(=O)[C@H](Cc1ccccc1)NC(=O)[C@H](CO)NC(=O)[C@H](Cc1ccccc1)NC(=O)CNC(=O)CN)C(=O)N[C@@H](Cc1ccccc1)C(N)=O (H-GGFSF[X3]F-NH2)
> 100	> 100	CNC(=N)NCC[C@H](NC(=O)[C@H](Cc1ccccc1)NC(=O)[C@H](CO)NC(=O)[C@H](Cc1ccccc1)NC(=O)CNC(=O)CN)C(=O)N[C@@H](Cc1ccccc1)C(N)=O (H-GGFSF[X4]F-NH2)
–	2.75	CC(C)CNC(=N)NCCCC[C@H](NC(=O)[C@H](Cc1ccccc1)NC(=O)[C@H](CO)NC(=O)[C@H](Cc1ccccc1)NC(=O)CNC(=O)CN)C(=O)N[C@@H](Cc1ccccc1)C(N)=O (H-GGFSF[X11]F-NH2)
